Assay results gathered from unrelated publications.
Protocols differ between the studies behind these lines.
UGT2B7: UDP-glucuronosyltransferase 2B7 (UGT2B7, Homo sapiens, UniProt P16662)

| SMILES | tested on | assay | test system | setting | quantity | result |
| --- | --- | --- | --- | --- | --- | --- |
| C[C@@H](Nc1cc(F)cc(F)c1)c1cc(C(=O)N(C)C)cc2c(=O)cc(N3CCOCC3)oc12 | – | – | human, plasma | oral, 30 mg, patients | Tmax | 1.53 h |
| COc1cccc(OC)c1-c1cc(C(=O)NC2(C(=O)O)C3CC4CC(C3)CC2C4)nn1-c1ccc(C(=O)N(C)CCCN(C)CCCN(C)C(=O)CN2CCN(CC(=O)[O-])CCN(CC(=O)[O-])CCN(CC(=O)[O-])CC2)cc1C(C)C.[177Lu+3] (stereo not drawn) | HT-29 | – | liver | intravenous, 4 h, tumour-bearing | tracer uptake | 3.1 %ID/g |
| CCOC(=O)CC1SC(=NN=Cc2ccc(OC)cc2)NC1=O (stereo not drawn) | LLC-MK2 | cell growth or viability, MTT | – | 96 h, pH 7.2 | CC50 | 399 µM |
| C=C1CC[C@@H]2[C@](C)(CO)[C@H](O)CC[C@@]2(C)[C@@H]1C/C=C1/C(=O)OC[C@H]1O | UGT2B7 | enzyme activity, inhibitor | – | 100 µM, pH 7.4 | inhibition | 94% |
| CC(=O)O[C@@H]1c2c(ccc3ccc(=O)oc23)OC(C)(C)[C@@H]1OC(=O)C1(C)OC1C (stereo partly drawn) | RD | cell growth or viability, WST-1 | – | – | IC50 | 42.8 µM |
| CCOC(=O)CC1SC(=NN=Cc2ccccc2OC)NC1=O (stereo not drawn) | LLC-MK2 | cell growth or viability, MTT | – | 96 h, pH 7.2 | CC50 | 539 µM |
| C=C1CCC2C(C)(CO)C(=O)CCC2(C)C1CCC1=CCOC1=O (stereo not drawn) | UGT2B7 | enzyme activity, inhibitor | – | 100 µM | inhibition | 94% |
| COc1cc(OC)cc(N(CCNC(C)C)c2ccc3ncc(-c4cnn(C)c4)nc3c2)c1 | LLC-PK1 | – | Caco-2 | – | Papp | 19.8 ×10⁻⁶ cm/s |
| CCOC(=O)CC1SC(=NN=Cc2cccc(Br)c2)NC1=O (stereo not drawn) | LLC-MK2 | cell growth or viability, MTT | – | 96 h, pH 7.2 | CC50 | 446 µM |
| C/C=C(/C)C(=O)O[C@@H]1[C@H](OC(C)=O)c2c(ccc3ccc(=O)oc23)OC1(C)C | RD | cell growth or viability, WST-1 | – | – | IC50 | 44.4 µM |
| CCOC(=O)CC1SC(=NN=Cc2ccccc2Cl)NC1=O (stereo not drawn) | LLC-MK2 | cell growth or viability, MTT | – | 96 h, pH 7.2 | CC50 | 229 µM |
| CC(C)n1cc(C#N)c2cc(-n3cc(C(=O)O)cn3)ccc21 | – | – | human, plasma | oral, 200 mg, single dose, fasted, healthy volunteers | Tmax | 2.7 h |
| CC1(C)CC[C@]2(C)CC[C@]3(C)[C@H]4CC=C5[C@@H](CC[C@H](O)C5(C)C)[C@]4(C)CC[C@@]3(C)[C@@H]2C1 | RD | cell growth or viability, WST-1 | – | – | IC50 | 79.8 µM |
| CCOC(=O)CC1SC(=NN=Cc2ccc(O)c(OC)c2)NC1=O (stereo not drawn) | LLC-MK2 | cell growth or viability, MTT | – | 96 h, pH 7.2 | CC50 | 545 µM |
| C[C@H](O)c1cc(C(=O)N[C@@H](C)Cn2ccc(-c3ccc(C#N)c(Cl)c3)n2)n[nH]1 | UGT2B7 | enzyme activity, inhibitor | human, liver microsomes | – | IC50 | > 100 µM |
